Source: publication PMC5788008 (Current drug discovery technologies, 2017)
Converted amounts (≈) assume the structure as drawn. Like-named read-outs stand apart in the source and are kept apart here.

Tests used:
P. aeruginosa MetRS [1] = target: T1, P. aeruginosa MetRS (Pseudomonas aeruginosa, UniProt Q9HYC7)
T1 sequence (Q9HYC7 1-677): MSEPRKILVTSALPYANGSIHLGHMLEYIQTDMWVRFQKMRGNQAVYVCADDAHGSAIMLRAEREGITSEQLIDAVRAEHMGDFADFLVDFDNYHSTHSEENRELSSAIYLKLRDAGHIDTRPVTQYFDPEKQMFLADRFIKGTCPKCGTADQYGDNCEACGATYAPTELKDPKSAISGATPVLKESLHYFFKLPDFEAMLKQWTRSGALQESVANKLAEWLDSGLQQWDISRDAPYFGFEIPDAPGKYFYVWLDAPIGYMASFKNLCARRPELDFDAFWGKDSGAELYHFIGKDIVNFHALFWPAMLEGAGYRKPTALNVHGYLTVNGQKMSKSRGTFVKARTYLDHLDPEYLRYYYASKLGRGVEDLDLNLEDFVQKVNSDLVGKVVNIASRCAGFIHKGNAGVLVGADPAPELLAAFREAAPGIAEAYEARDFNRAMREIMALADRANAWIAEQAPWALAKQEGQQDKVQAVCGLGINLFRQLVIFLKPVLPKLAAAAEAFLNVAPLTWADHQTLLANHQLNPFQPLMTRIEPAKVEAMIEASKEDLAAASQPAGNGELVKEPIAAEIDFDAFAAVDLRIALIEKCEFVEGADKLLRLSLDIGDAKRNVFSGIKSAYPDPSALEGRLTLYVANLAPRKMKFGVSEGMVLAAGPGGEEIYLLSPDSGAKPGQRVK

E. coli MetRS = conditions: cited from earlier work
P. aeruginosa MetRS [2] = target: T1, P. aeruginosa MetRS; assay: tRNA aminoacylation assay in SPA format; assay type: biochemical
E. faecalis (ATCC 29212) = assay: MIC, broth microdilution; assay type: cell-based, Enterococcus faecalis
[3] = tested on: H. influenzae (ATCC 49766); assay: MIC, broth microdilution; assay type: cell-based, Haemophilus influenzae
[4] = tested on: P. aeruginosa (hypersensitive); assay: MIC, broth microdilution; assay type: cell-based, Pseudomonas aeruginosa; conditions: P. aeruginosa hypersensitive strain (ATCC 35151)
Outline: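 Broth microdilution per CLSI guideline M7-A7, read as MIC in μg/ml. Hypersensitive strain ATCC 35151 was a gift. Compound stocks were 10 mM in DMSO. Three separate sets of assays were run. MIC QC and culture purity were checked with antibiotics specific to each strain, using Etest QC ranges.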

S. aureus (ATCC 29213) = assay: MIC, broth microdilution; assay type: cell-based, Staphylococcus aureus
H. influenzae = assay: Time-kill study; assay type: cell-based, Haemophilus influenzae; conditions: 4×MIC
Outline: (§1)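 Time-kill following CLSI document M26-A. Growth media were Haemophilus Test Broth and Trypticase Soy Broth. Cultures with compound were sampled at 0, 2, 4, 6 and 24 h and plated for CFU counts. Controls had no compound but an equal amount of DMSO.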

S. aureus = assay: Time-kill study; assay type: cell-based, Staphylococcus aureus; conditions: 4×MIC
Outline: as §1

[5] = tested on: human embryonic kidney 293 cells (HEK-293); assay: MTT cytotoxicity assay; assay type: cell-based
P. aeruginosa MetRS [6] = target: T1, P. aeruginosa MetRS; assay: Binding mode; assay type: biochemical; conditions: for competition with methionine for binding MetRS: 25-300 μM methionine, 2.5 mM ATP; for competition with ATP for binding MetRS: 25-1000 μM ATP, 75 μM methionine
[7] = substrate: CSCC[C@H](N)C(=O)O; assay: purified protein, by the assay type; conditions: other: substrate methionine, ATP 2 mM; pH 7.5; 37.0 °C
[8] = substrate: Nc1ncnc2c1ncn2[C@@H]1O[C@H](COP(=O)(O)OP(=O)(O)OP(=O)(O)O)[C@@H](O)[C@H]1O; assay: purified protein, by the assay type; conditions: other: substrate ATP, methionine 2 mM; pH 7.5; 37.0 °C

Question: With Nc1ncnc2c1ncn2[C@@H]1O[C@H](COP(=O)(O)OP(=O)(O)OP(=O)(O)O)[C@@H](O)[C@H]1O [ATP, Adenosine triphosphate] as the molecule, how does the kcat (P. aeruginosa MetRS [1]; substrate ATP) read?
Answer: The kcat was 24.2 s⁻¹.

Question: And the Km (E. coli MetRS; E. coli MetRS with ATP)?
Answer: Its Km is 528 µM.

Question: And the kcat (E. coli MetRS; E. coli MetRS with ATP)?
Answer: Its kcat is 74 µM.

Question: With CC1(C)C=Cc2c(c3c(c4c(=O)c(-c5ccc(O)c(O)c5)coc24)OC(C)(C)CC3)O1 [Isopomiferin, isopomiferin] as the molecule, how does the IC50 (P. aeruginosa MetRS [2]; aminoacylation, 0.1 μM MetRS, compound 200 to 0.4 μM) read?
Answer: The IC50 was 70 µM.

Question: What about the MIC (E. faecalis (ATCC 29212)) of the same molecule?
Answer: The MIC was 32 µg/mL (≈ 76.1 µM).

Question: And the MIC [3]?
Answer: The MIC was “Moderate activity”.

Question: What about the MIC [4] of the same molecule?
Answer: The MIC was 16 µg/mL (≈ 38.1 µM).

Question: What about the MIC (S. aureus (ATCC 29213)) of the same molecule?
Answer: Its MIC is 32 µg/mL (≈ 76.1 µM).

Question: And the “mode of inhibition (time-kill)” value (H. influenzae; 0-24 h)?
Answer: Its value is “bacteriostatic”.

Question: And the “decrease of colony forming units compared to the control” value (H. influenzae; during 24 h)?
Answer: Its value is 2 to 5 log10 CFU.

Question: What about the “mode of inhibition (time-kill)” value (S. aureus; 0-24 h) of the same molecule?
Answer: The value was “bactericidal”.

Question: What about the CFUs in time-kill (S. aureus; first six hours of growth) of the same molecule?
Answer: The CFUs in time-kill was “no CFUs were observed”.

Question: What about the “CC50 relative to that of staurosporine” value [5] of the same molecule?
Answer: Its value is 10,000 fold.

Question: What about the “competition with methionine for binding MetRS” value (P. aeruginosa MetRS [6]) of the same molecule?
Answer: The value was “not observed to compete”.

Question: And the “competition with methionine for binding MetRS” value (P. aeruginosa MetRS [6]; listed as BM01C11)?
Answer: Its value is “did not compete”.

Question: And the “competition with ATP for binding MetRS” value (P. aeruginosa MetRS [6])?
Answer: Its value is “not observed to compete”.

Question: What about the “competition with ATP for binding MetRS” value (P. aeruginosa MetRS [6]; listed as BM01C11) of the same molecule?
Answer: Its value is “did not compete”.

Question: What about the form of inhibition (P. aeruginosa MetRS [6]; IC50 constant as ATP or methionine increased) of the same molecule?
Answer: The form of inhibition was “non-competitive”.

Question: For CSCC[C@H](N)C(=O)O [Methionine], which kcat (P. aeruginosa MetRS [1]; substrate methionine) is on record?
Answer: Its kcat is 37.2 s⁻¹.

Question: What about the Km (E. coli MetRS; E. coli MetRS with methionine) of the same molecule?
Answer: The Km was 21 µM.

Question: And the kcat (E. coli MetRS; E. coli MetRS with methionine)?
Answer: Its kcat is 74 µM.

Question: With O=c1cc(-c2cc(O)c(O)c(O)c2)oc2cc(O)cc(O)c12 [hieracin] as the molecule, how does the IC50 (P. aeruginosa MetRS [2]) read?
Answer: Its IC50 is 8.3 µM.

B1: P. aeruginosa MetRS (Pseudomonas aeruginosa PAO1) (protein)
chain: T1 sequence (Q9HYC7 1-677)
Question: For B1, which Km [7] is on record?
Answer: Its Km is 35 µM.

Question: What about the kcat [7] of the same molecule?
Answer: The kcat was 37.2 s⁻¹.

Question: And the kcat/Km [7]?
Answer: Its kcat/Km is 1.1 µM/s.

Question: What about the Km [8] of the same molecule?
Answer: Its Km is 515 µM.

Question: What about the kcat [8] of the same molecule?
Answer: Its kcat is 24.2 s⁻¹.

Question: What about the kcat/Km [8] of the same molecule?
Answer: Its kcat/Km is 0.05 µM/s.
